Among the data in ChEMBL document CHEMBL2016541, “Synthesis and biological evaluation of isoxazolo[4,5-d]pyridazin-4-(5H)-one analogues as potent anti-inflammatory agents” (Bioorg Med Chem, 2012) are UI, IC50 and inhibition in vivo values, retold here.

By pIC50 is commonly meant the negative decadic logarithm of the IC50, by convention in mol/L. The inhibition in vivo is the drop in the measured response relative to a control, in per cent.

Data set [1] concerns Rattus norvegicus. In words: Ulcerogenic activity in rat assessed as ulcer index at 0.14 mmol/kg, po after 6 hrs. Format: toxicity, organism-based. The following applies: in vivo. A digest of the protocol: (§1)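 Rats fasted 24 h (water allowed), then dosed orally with 0.14 mmol/kg in 1.0 mL 1% methylcellulose; vehicle controls given. Euthanized by CO2 at 6 h. Stomachs opened along the greater curvature, rinsed, and ulcers measured under magnifier lenses. UI = summed ulcer length (mm) per stomach averaged over 4 rats; mean ± SEM; one-way ANOVA with Holm–Sidak.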

Data set [2] in a line: Inhibition of potato 5-LOX by EIA. The arrangement: species or system Solanum tuberosum. The method, boiled down: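 Potato 5-LOX activity measured with an enzyme immunoassay (LOX assay kit). Mean of two determinations; deviation from the mean <10%.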
In data set [3] the target is T1, Prostaglandin G/H synthase 2 (Homo sapiens, UniProt P35354).
T1 sequence (P35354 whole entry): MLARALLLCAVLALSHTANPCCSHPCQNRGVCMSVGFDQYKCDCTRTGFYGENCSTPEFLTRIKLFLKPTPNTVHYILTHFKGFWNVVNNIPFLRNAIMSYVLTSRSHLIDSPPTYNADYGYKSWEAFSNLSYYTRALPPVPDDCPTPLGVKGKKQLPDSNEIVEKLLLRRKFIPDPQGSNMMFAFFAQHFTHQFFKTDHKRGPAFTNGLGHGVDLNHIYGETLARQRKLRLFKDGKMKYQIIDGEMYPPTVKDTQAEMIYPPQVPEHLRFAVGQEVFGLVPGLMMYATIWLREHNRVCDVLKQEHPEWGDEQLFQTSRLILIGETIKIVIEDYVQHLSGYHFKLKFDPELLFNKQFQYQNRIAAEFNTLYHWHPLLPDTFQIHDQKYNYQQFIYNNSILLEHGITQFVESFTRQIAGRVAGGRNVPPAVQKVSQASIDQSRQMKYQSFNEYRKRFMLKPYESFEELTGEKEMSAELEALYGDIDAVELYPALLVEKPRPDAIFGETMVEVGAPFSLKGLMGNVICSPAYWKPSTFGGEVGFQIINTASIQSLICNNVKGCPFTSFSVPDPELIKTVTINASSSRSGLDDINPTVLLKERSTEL
In words: Inhibition of human recombinant COX2 by fluorescence assay.

Data set [4] has as its system Rattus norvegicus. The experiment in a line: Antiinflammatory activity in rat assessed as inhibition of carrageenan-induced rat paw oedema at 0.14 mmol/kg, po after 3 hrs. Format: functional. A digest of the protocol:
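Carrageenan-induced paw edema in rats. Compounds given orally, suspended in 1% aqueous methylcellulose. Test compounds dosed at 0.14 mmol, equivalent to 30 mg/kg ibuprofen. Mean ± SEM, n = 4.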

Data set [5] deals with Rattus norvegicus. The experiment in a line: Antiinflammatory activity in rat assessed as inhibition of carrageenan-induced rat paw oedema at 30 mg/kg, po after 3 hrs. Type of data set: functional. A digest of the protocol:
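Carrageenan-induced paw edema in rats. Compounds given orally, suspended in 1% aqueous methylcellulose. Test compounds dosed at 0.14 mmol, equivalent to 30 mg/kg ibuprofen. […] Mean ± SEM, n = 4.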

Data set [6] concerns Rattus norvegicus. The experiment in a line: Ulcerogenic activity in rat assessed as ulcer index at 30 mg/kg, po after 6 hrs. The conditions noted are these: in vivo. Type of data set: toxicity, organism-based. The arrangement: dose 30 mg/kg, route oral. The method, boiled down: as §1

Structures are written as SMILES. pIC50: −log10 of the molar value.

Turning to `COc1ccc(Cc2nn(Cc3n[nH]c(=S)n3C)c(=O)c3c(C)noc23)cc1`, the UI in the data set with Rattus norvegicus [1] worked out at 0.25 mm. `O=C(O)/C=C/c1ccc(O)c(O)c1` [CAFFEIC ACID] showed a negative-log IC50 (pIC50) in data set [2] of 5.40.

With `Cc1noc2c(Cc3ccccc3)nn(Cc3nnc(Nc4ccccc4)s3)c(=O)c12`, in the data set on Rattus norvegicus [1], the UI is recorded as 0.5 mm.

Turning to `Cc1noc2c(Cc3ccccc3)nn(Cc3n[nH]c(=S)n3-c3ccccc3)c(=O)c12`, the pIC50 in data set [3] is < 4.00; in data set [2], 4.35.

As to `CCn1c(Cn2nc(Cc3ccc([N+](=O)[O-])cc3)c3onc(C)c3c2=O)n[nH]c1=S`, the pIC50 in data set [3] is 5.04; in data set [2] it was 4.83. Besides, the inhibition in vivo at 140 µmol/kg in the data set with Rattus norvegicus [4] was found to be 38%. In addition, the UI in the data set on Rattus norvegicus [1] was 0 mm.

Take `COc1ccc(Cc2nn(Cc3nnc(Nc4ccccc4)s3)c(=O)c3c(C)noc23)cc1`: the values for the pIC50 in data set [3] and in data set [2] were < 4.00 and 4.34, respectively. Consider `CC(C)Cc1ccc(C(C)C(=O)O)cc1` (stereo not drawn) [IBUPROFEN], for which the inhibition in vivo at 30 mg/kg with Rattus norvegicus [5] came out at 18.5%. For the same compound, in the data set with Rattus norvegicus [6], the UI amounted to 7 mm. On to `Cc1noc2c(Cc3ccc([N+](=O)[O-])cc3)nn(Cc3n[nH]c(=S)n3C)c(=O)c12`, for which, in the data set on Rattus norvegicus [1], the UI is 0.25 mm.

Regarding `CNc1nnc(Cn2nc(Cc3ccc([N+](=O)[O-])cc3)c3onc(C)c3c2=O)s1`, in the data set on Rattus norvegicus [1], the UI came out at 0.75 mm. `CC(c1cc2ccccc2s1)N(O)C(N)=O` (stereo not drawn) [ZILEUTON] showed a pIC50 in data set [2] of 5.96.

Consider `Cc1noc2c(Cc3ccc([N+](=O)[O-])cc3)nn(Cc3n[nH]c(=S)n3-c3ccccc3)c(=O)c12`, for which the pIC50 in data set [3] was < 4.00; in data set [2] it was 4.78.

On to `COc1ccc(Cc2nn(Cc3n[nH]c(=S)n3-c3ccccc3)c(=O)c3c(C)noc23)cc1`, for which the UI with Rattus norvegicus [1] was 0 mm. With `CCNc1nnc(Cn2nc(Cc3ccccc3)c3onc(C)c3c2=O)s1`, the figures for the pIC50 in data set [3] and in data set [2] were < 4.00 and 4.14, respectively.

As for `CCn1c(Cn2nc(Cc3ccc(OC)cc3)c3onc(C)c3c2=O)n[nH]c1=S`, the pIC50 in data set [3] was 5.66; in data set [2], 5.07.
